Assay [1] relates to A2780. The assay is described as follows: Cytotoxicity against human ovarian carcinoma A2780cisR cell line. The format is functional, cell-based. In outline:
(§1)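 Cells kept in log-phase DMEM with 10% fetal calf serum, penicillin/streptomycin and Glutamax. Seeded at 2000 cells/well and allowed 48 h adhesion at 37 °C, 5% CO2. Exposed 72 h to compound diluted from a DMSO stock into complete medium, final 0.01 to 0.0001 mg/mL, in quadruplicate. Vehicle control contained 1% DMSO. Proliferation read by MTT (1 h, DMSO solubilization, OD 590 nm).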

In assay [2] the test system is A2780. The assay is described as follows: Cytotoxicity against human ovarian carcinoma A2780 cell line. The format is functional, cell-based. In a few lines: as §1

pIC50: −log10 of the molar value.

Consider CARBOPLATIN, for which the pIC50 (in general, the IC50 on a negative log10 scale, so that one unit is a factor of ten) in assay [1] is 4.38; in assay [2], 5.09.
Turning to CISPLATIN, the figures for the pIC50 in assay [1] and in assay [2] were 5.11 and 5.64, respectively.
As to alpha-[Ru(azpy)2(NO3)2], the negative logarithm of the IC50 (pIC50) in assay [1] is 5.20; in assay [2], 5.07.
As to alpha-[Ru(azpy)2(cbdca-O,O')], the pIC50 is 5.31 in assay [1] and 5.14 in assay [2].
With alpha-[Ru(azpy)2(mal)], the pIC50 was 5.21 in assay [1] and 5.10 in assay [2].
Consider alpha-[Ru(azpy)2Cl2], for which the figures for the pIC50 in assay [1] and in assay [2] were 6.01 and 6.07, respectively.
In the same order, the values of beta-[Ru(azpy)2(NO3)2] CHCl3 are 4.92 and 5.01.
Take beta-[Ru(azpy)2Cl2] CHCl3: the pIC50 in assay [1] was 5.14; in assay [2] it was 5.80.

(Values after ChEMBL document CHEMBL1136783, “New cytotoxic and water-soluble bis(2-phenylazopyridine)ruthenium(II) complexes” (J Med Chem, 2003).)
